Reference: paper PMC4331064 (Investigational new drugs, 2010)

Tests used:
[1] = tested on: patients with advanced cancer; experiment: Phase I dose-escalation safety and tolerability; type: in vivo, human
In short: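 Single-center oral once-daily escalation. Part A used 3+3 cohorts starting at 1/12th of the allometrically scaled rat LOAEL. Part B used single-patient cohorts, expanded to 3+3 after ≥Grade 2 drug-related toxicity in cycle 1. AEs were graded by NCI CTCAE v3. DLT was a treatment-related Grade ≥3 nonhematologic or Grade ≥4 hematologic cycle-1 AE. MTD was the next lower dose after ≥2 DLTs in a cohort.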

[2] = Phase I plasma pharmacokinetics of ENMD-1198 in cancer patients
[3] = single oral dose 425 mg/m^2/day, n=5

## COc1cc2c(cc1C(N)=O)CC[C@@H]1[C@@H]2CC[C@]2(C)C=CC[C@@H]12 [ENMD-1198, 2-methoxyestra-1,3,5(10)16-tetraene-3-carboxamide]
[1]; 5–425 mg/m^2/d dose range
  Drug-related Grade 3/4 toxicities: No drug-related Grade 3/4 toxicities
[1]; oral once daily
  Recommended phase II dose (RP2D): 425 mg/m^2/d
[1]; oral once daily, cancer patients
  Maximum tolerated dose (MTD): 425 mg/m^2/day
[1]; whole study
  Life-threatening AEs or treatment-related deaths: No life-threatening AEs or treatment-related deaths
[2]; human, in vivo
  Accumulation after multiple doses: 3 fold
  Dose proportionality of plasma exposures: increased proportionally with dose
  Mean terminal half-life: 15 h
[2]; human, in vivo, po
  Tmax: 1 to 2 h
[2]; human, in vivo, po, 5 mg/m2
  AUC0–24hr: 312.35 ± 175.38 ng·h/mL
  Cmax: 68.75 ± 48.50 ng/mL
  Half-life: 12.16 ± 4.22 h
  Tmax: 1.25 ± 0.50 h
[2]; human, in vivo, po, 10 mg/m2
  AUC0–24hr: 1073.83 ± 156.28 ng·h/mL
  Cmax: 141.20 ± 28.47 ng/mL
  Half-life: 10.57 ± 4.42 h
  Tmax: 1.67 ± 0.58 h
[2]; human, in vivo, po, 20 mg/m2
  AUC0–24hr: 2138.07 ± 384.60 ng·h/mL
  Cmax: 418.66 ± 72.53 ng/mL
  Half-life: 11.03 ± 1.85 h
  Tmax: 1.33 ± 0.58 h
[2]; human, in vivo, po, 30 mg/m2
  AUC0–24hr: 3914.43 ± 1336.73 ng·h/mL
  Cmax: 677.80 ± 125.78 ng/mL
  Half-life: 19.45 ± 7.66 h
  Tmax: 1.00 ± 0.00 h
[2]; human, in vivo, po, 40 mg/m2
  AUC0–24hr: 3616.23 ± 1880.32 ng·h/mL
  Cmax: 675.83 ± 280.76 ng/mL
  Half-life: 8.98 ± 4.22 h
  Tmax: 1.33 ± 0.58 h
[2]; human, in vivo, po, 60 mg/m2
  AUC0–24hr: 4901.00 ng·h/mL
  Cmax: 1032.20 ng/mL
  Half-life: 11.82 h
  Tmax: 1.00 h
[2]; human, in vivo, po, 120 mg/m2
  AUC0–24hr: 10387.00 ng·h/mL
  Cmax: 1823.10 ng/mL
  Half-life: 10.66 h
  Tmax: 1.00 h
[2]; human, in vivo, po, 180 mg/m2
  AUC0–24hr: 14789.00 ng·h/mL
  Cmax: 2904.10 ng/mL
  Half-life: 29.80 h
  Tmax: 1.00 h
[2]; human, in vivo, po, 240 mg/m2
  AUC0–24hr: 16277.00 ng·h/mL
  Cmax: 2559.90 ng/mL
  Half-life: 16.15 h
  Tmax: 1.00 h
[2]; human, in vivo, po, 320 mg/m2
  AUC0–24hr: 42184.00 ng·h/mL
  Cmax: 3851.00 ng/mL
  Half-life: 9.70 h
  Tmax: 2.00 h
[2]; human, in vivo, po, 550 mg/m2
  AUC0–24hr: 45223.33 ± 18198.49 ng·h/mL
  Cmax: 4319.67 ± 2006.78 ng/mL
  Half-life: 17.93 ± 4.11 h
  Tmax: 1.67 ± 0.58 h
[2]; [3]
  AUC0–24hr: 24816.06 ± 14612.08 ng·h/mL
  Cmax: 2420.94 ± 1098.82 ng/mL
  Half-life: 18.40 ± 13.04 h
  Tmax: 6.20 ± 9.96 h
